Results published in ChEMBL document CHEMBL1157378, “Role for cell density in antifungal drug resistance in Candida albicans biofilms” (2007).

Experiments:
Format in all cases: functional
Candida albicans [1] = assay: Antimicrobial activity against Candida albicans SC5314 at planktonic cell density of 10^3 cells/ml after 24 hrs by XTT assay; conditions: SC5314, 24 h
Outline: (§1)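 Planktonic yeast grown in YNB with 50 mM glucose at room temperature with shaking, subcultured to about 2 x 10^8 cells/ml, then washed and resuspended in MOPS-buffered RPMI 1640 with L-glutamine at the stated density. 100 µl of cells was mixed with 100 µl of a twofold drug series (prepared at 1,024 to 0.0313 µg/ml) and incubated for 24 h at 37°C. Read-out was XTT with 1 µM menadione at 37°C, absorbance at 490 nm.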

Candida albicans [2] = assay: Antimicrobial activity against Candida albicans SC5314 at planktonic cell density of 10^8 cells/ml after 24 hrs by XTT assay; conditions: SC5314, 24 h; outline: as §1
Candida albicans [3] = assay: Antimicrobial activity against Candida albicans SC5314 dissociated biofilms at cell density of 10^3 cells/ml after 24 hrs by XTT assay; conditions: SC5314, 24 h
Outline: (§2)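 Polystyrene-well biofilms (48 h, 37°C) washed, then broken up in 100 µl RPMI by scraping and aspiration. Cells used undiluted (about 2 x 10^8 cells/ml equivalent) or adjusted by A600 against a hemacytometer-calibrated yeast standard curve. Drug exposure at 37°C for 48 h (caspofungin 24 h), then XTT/menadione read at 490 nm.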

Candida albicans [4] = assay: Antimicrobial activity against Candida albicans SC5314 dissociated biofilms at cell density of 10^8 cells/ml after 24 hrs by XTT assay; conditions: SC5314, 24 h
Outline: (§3)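 Biofilms grown from 1 x 10^6 cells/ml in RPMI on polystyrene 96-well plates, 48 h at 37°C in a moist chamber, then washed and scraped into 100 µl RPMI. Cells used undiluted (about 2 x 10^8 cells/ml equivalent) or diluted to a low density set against an A600 standard curve. A twofold drug series was added for 24 h at 37°C. Read-out was XTT/menadione at 490 nm.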

Candida albicans [5] = assay: Antimicrobial activity against Candida albicans SC5314 intact biofilms after 24 hrs by XTT assay; conditions: SC5314, 24 h
Outline: (§4)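 Intact biofilms formed from 1 x 10^6 cells/ml in RPMI in polystyrene microtiter wells, 48 h at 37°C in a moist chamber, then washed once and covered with 100 µl RPMI. A twofold drug series was added in the same well for 24 h at 37°C. Metabolic activity was read by XTT (0.5 g/liter, 1 µM menadione, up to 2 h) at 490 nm.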

Candida albicans [6] = assay: Antimicrobial activity against Candida albicans GDH2346 at planktonic cell density of 10^3 cells/ml after 24 hrs by XTT assay; conditions: GDH2346, 24 h; outline: as §1
Candida albicans [7] = assay: Antimicrobial activity against Candida albicans GDH2346 at planktonic cell density of 10^8 cells/ml after 24 hrs by XTT assay; conditions: GDH2346, 24 h; outline: as §1
Candida albicans [8] = assay: Antimicrobial activity against Candida albicans GDH2346 dissociated biofilms at cell density of 10^3 cells/ml after 24 hrs by XTT assay; conditions: GDH2346, 24 h; outline: as §3
Candida albicans [9] = assay: Antimicrobial activity against Candida albicans GDH2346 dissociated biofilms at cell density of 10^8 cells/ml after 24 hrs by XTT assay; conditions: GDH2346, 24 h; outline: as §3
Candida albicans [10] = assay: Antimicrobial activity against Candida albicans GDH2346 intact biofilms after 24 hrs by XTT assay; conditions: GDH2346, 24 h; outline: as §4
Candida albicans [11] = assay: Antimicrobial activity against Candida albicans FH1 at planktonic cell density of 10^3 cells/ml after 24 hrs by XTT assay; conditions: FH1, 24 h
Outline: (§5)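 YNB-grown yeast (50 mM glucose, room temperature, shaken, to ~2 x 10^8 cells/ml) washed into MOPS-buffered RPMI 1640 with L-glutamine and set to the stated density. Exposed to twofold serial drug dilutions (1,024 to 0.0313 µg/ml) at 37°C, 48 h (caspofungin 24 h), with drug-free controls. Read-out: XTT (0.5 g/liter) plus 1 µM menadione, formazan at 490 nm.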

Candida albicans [12] = assay: Antimicrobial activity against Candida albicans FH1 at planktonic cell density of 10^8 cells/ml after 24 hrs by XTT assay; conditions: FH1, 24 h; outline: as §1
Candida albicans [13] = assay: Antimicrobial activity against Candida albicans FH1 dissociated biofilms at cell density of 10^3 cells/ml after 24 hrs by XTT assay; conditions: FH1, 24 h; outline: as §2
Candida albicans [14] = assay: Antimicrobial activity against Candida albicans FH1 dissociated biofilms at cell density of 10^8 cells/ml after 24 hrs by XTT assay; conditions: FH1, 24 h; outline: as §3
Candida albicans [15] = assay: Antimicrobial activity against Candida albicans FH1 intact biofilms after 24 hrs by XTT assay; conditions: FH1, 24 h; outline: as §4
Candida albicans [16] = assay: Antimicrobial activity against fluconazole-resistant Candida albicans FH5 at planktonic cell density of 10^3 cells/ml after 24 hrs by XTT assay; conditions: FH5, 24 h; outline: as §5
Candida albicans [17] = assay: Antimicrobial activity against fluconazole-resistant Candida albicans FH5 at planktonic cell density of 10^8 cells/ml after 24 hrs by XTT assay; conditions: FH5, 24 h; outline: as §5
Candida albicans [18] = assay: Antimicrobial activity against fluconazole-resistant Candida albicans FH5 dissociated biofilms at cell density of 10^3 cells/ml after 24 hrs by XTT assay; conditions: FH5, 24 h; outline: as §2
Candida albicans [19] = assay: Antimicrobial activity against fluconazole-resistant Candida albicans FH5 dissociated biofilms at cell density of 10^8 cells/ml after 24 hrs by XTT assay; conditions: FH5, 24 h; outline: as §2
Candida albicans [20] = assay: Antimicrobial activity against fluconazole-resistant Candida albicans FH5 intact biofilms after 24 hrs by XTT assay; conditions: FH5, 24 h
Outline: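 Biofilm seeded at 1 x 10^6 cells/ml in RPMI in polystyrene microtiter wells and grown 48 h at 37°C in a moist chamber. Washed once and drug added to the same well (twofold dilutions, 1,024 to 0.0313 µg/ml) for 48 h at 37°C (caspofungin 24 h). Read-out: XTT/menadione reduction at 490 nm.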

Candida albicans [21] = assay: Antimicrobial activity against Cdr1, Cdr2 and Mdr1 deficient Candida albicans DSY1050 at planktonic cell density of 10^3 cells/ml after 24 hrs by XTT assay; conditions: DSY1050, 24 h; outline: as §1
Candida albicans [22] = assay: Antimicrobial activity against Cdr1, Cdr2 and Mdr1 deficient Candida albicans DSY1050 at planktonic cell density of 10^8 cells/ml after 24 hrs by XTT assay; conditions: DSY1050, 24 h; outline: as §1
Candida albicans [23] = assay: Antimicrobial activity against Cdr1, Cdr2 and Mdr1 deficient Candida albicans DSY1050 dissociated biofilms at cell density of 10^3 cells/ml after 24 hrs by XTT assay; conditions: DSY1050, 24 h; outline: as §3
Candida albicans [24] = assay: Antimicrobial activity against Cdr1, Cdr2 and Mdr1 deficient Candida albicans DSY1050 dissociated biofilms at cell density of 10^8 cells/ml after 24 hrs by XTT assay; conditions: DSY1050, 24 h; outline: as §3
Candida albicans [25] = assay: Antimicrobial activity against Cdr1, Cdr2 and Mdr1 deficient Candida albicans DSY1050 intact biofilms after 24 hrs by XTT assay; conditions: DSY1050, 24 h; outline: as §4
Candida albicans [26] = assay: Antimicrobial activity against Chk1 deficient Candida albicans CHK21 at planktonic cell density of 10^3 cells/ml after 24 hrs by XTT assay; conditions: CHK21, 24 h; outline: as §5
Candida albicans [27] = assay: Antimicrobial activity against Chk1 deficient Candida albicans CHK21 at planktonic cell density of 10^8 cells/ml after 24 hrs by XTT assay; conditions: CHK21, 24 h; outline: as §1
Candida albicans [28] = assay: Antimicrobial activity against Chk1 deficient Candida albicans CHK21 dissociated biofilms at cell density of 10^3 cells/ml after 24 hrs by XTT assay; conditions: CHK21, 24 h; outline: as §2
Candida albicans [29] = assay: Antimicrobial activity against Chk1 deficient Candida albicans CHK21 dissociated biofilms at cell density of 10^8 cells/ml after 24 hrs by XTT assay; conditions: CHK21, 24 h; outline: as §3
Candida albicans [30] = assay: Antimicrobial activity against Chk1 deficient Candida albicans CHK21 intact biofilms after 24 hrs by XTT assay; conditions: CHK21, 24 h; outline: as §4

Measured: MIC80

CC[C@H](C)C[C@H](C)CCCCCCCCC(=O)N[C@H]1C[C@@H](O)[C@@H](NCCN)NC(=O)[C@@H]2[C@@H](O)CCN2C(=O)[C@H]([C@H](O)CCN)NC(=O)[C@H]([C@H](O)[C@@H](O)c2ccc(O)cc2)NC(=O)[C@@H]2C[C@@H](O)CN2C(=O)[C@H]([C@@H](C)O)NC1=O [CASPOFUNGIN]
> 32 µg/mL: Candida albicans [2] | Candida albicans [4] | Candida albicans [5] | Candida albicans [7] | Candida albicans [9] | Candida albicans [10] | Candida albicans [12] | Candida albicans [14] | Candida albicans [15] | Candida albicans [17] | Candida albicans [19] | Candida albicans [20] | Candida albicans [22] | Candida albicans [24] | Candida albicans [25] | Candida albicans [27] | Candida albicans [29] | Candida albicans [30]
0.25 µg/mL: Candida albicans [1] | Candida albicans [8] | Candida albicans [21] | Candida albicans [23]
0.125 µg/mL: Candida albicans [6]
0.5 µg/mL: Candida albicans [3] | Candida albicans [11] | Candida albicans [13] | Candida albicans [16] | Candida albicans [18] | Candida albicans [26] | Candida albicans [28]
